16 compounds from ChEMBL document CHEMBL1135577, “Synthesis and biological evaluation of structurally highly modified analogues of the antimitotic natural product curacin A” (J Med Chem, 2002) can be followed below.

Active and inactive are the calls of the source. The rule behind the calls is not given here.

One assay has as its target Tubulin (Bos taurus). Description: Inhibition of tubulin polymerization of purified bovine brain tubulin.
The subject of assay [1] is MCF7. The experiment in a line: Tested for 50% growth inhibitory concentration by using MCF-7 cell lines. In kind it is functional. The settings on record: Homo sapiens. The procedure, abridged: (§1)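 Cultured human tumor cells were seeded at 500-2000 cells/well, allowed to attach for 48 h, then exposed continuously for 48 h to DMSO vehicle or agent at five concentrations (e.g., 50-0.08 μM, 10-0.016 μM or 1-0.0016 μM series), each in quadruplicate. A time-zero plate was included. Cell number was read by MTS/phenazine methanesulfonate at A490-A630. Values are means (N = 4 over 10 concentrations) ± SD.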

The subject of assay [2] is A2780. The experiment in a line: Tested for colchicine binding inhibition, using human ovarian cancer cell lines (at 5 uM ). The format is functional. A digest of the protocol: (§2)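 [3H]colchicine (5 μM) was incubated with 1 μM tubulin and agent (1-250 μM) or DMSO vehicle (5% v/v) at 30 °C for 15 min or 37 °C for 10 min, in 1 M monosodium glutamate, 0.1 M glucose-1-phosphate, 1 mM MgCl2, 1 mM GTP and 0.5 mg/mL BSA. Samples were filtered through DEAE-cellulose and counted by scintillation. Values are means (N = 9 over four concentrations) ± SD.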

For assay [3], the system named is A2780. The experiment in a line: Compound was tested for Tubulin polymerization inhibition by using human ovarian cancer cell lines. The format is functional. The procedure, abridged:
(§3)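 Tubulin (10 μM final, 1 mg/mL) was preincubated with agent in DMSO (4% v/v final) and 0.8 M monosodium glutamate for 15 min at 30 °C, then cooled to 0 °C and GTP (0.4 mM final) added. Turbidity at 350 nm was followed for 20 min at 30 °C. […] Values are averages of two determinations.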

The subject of assay [4] is PC-3. The experiment in a line: 50% Growth inhibitory concentration by using PC -3 human prostate carcinoma cell lines (48h continuous exposure). The format is functional. The settings on record: PC-3, 48 h. A digest of the protocol: as §1
Assay [5] relates to 2008. The experiment in a line: 50% Growth inhibitory concentration( GI 50 ) by using 2008 human ovarian carcinoma cell lines. The format is functional. The procedure, abridged:
as §1

Assay [6] has as its system A2780. Description: Compound was tested for colchicine binding inhibition by using human ovarian carcinoma cell lines (at 5 uM );NA means not active. In kind it is functional, cell-based. The procedure, abridged:
as §2

Assay [7] concerns A2780. Description: Compound was tested for Tubulin polymerization inhibition by using human ovarian carcinoma cell lines.;NA means not active. The format is functional, cell-based. A digest of the protocol: as §3
The subject of assay [8] is MDA-MB-231. The experiment in a line: Compound was tested for 50% Growth Inhibitory concentration by using MDA - MB231 human breast carcinoma cell lines. The format is functional. A digest of the protocol:
(§4)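 Cells (500–2000/well) attached and grew for 48 h, then received DMSO vehicle or agent at five-point 5-fold dilutions (from 50, 10 or 1 μM top) for 48 h, continuous exposure. A time-zero plate was included, and each concentration was run in quadruplicate. Cell number was read by MTS/phenazine methanesulfonate, A490 minus A630. Values are means (N = 4 over 10 concentrations) ± SD.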

For assay [9], the system named is A2780. The experiment in a line: Percent of Tubulin polymerization inhibition by using human ovarian cancer cell lines at a concentration of 5 uM. The format is functional. A digest of the protocol: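 Purified tubulin (10 μM final, 1 mg/mL) was preincubated 15 min at 30 °C with agent in DMSO (4% v/v final) and 0.8 M monosodium glutamate. Samples were chilled to 0 °C, and GTP was added (0.4 mM final). Turbidity at 350 nm was followed for 20 min after a rapid rise to 30 °C. Inhibition was scaled between vehicle without GTP (100%) and GTP plus vehicle (0%). Values are averages of two determinations.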

Assay [10] deals with A2780. Description: Compound tested for colchicine Binding Inhibition by using human ovarian cancer cell line (at 5 uM ). The format is functional. A digest of the protocol:
(§5)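 [3H]-colchicine (5 μM, 2.3 TBq/mmol) and test agent (1–250 μM) or DMSO vehicle (5% v/v) were incubated with 1 μM purified tubulin at 30 °C for 15 min. The medium held 1 M monosodium glutamate, 0.1 M glucose-1-phosphate, 1 mM MgCl2, 1 mM GTP and 0.5 mg/mL BSA. Samples were filtered through DEAE-cellulose stacks, and […] was counted by scintillation. Values are means (N = 9 over four concentrations) ± SD.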

The subject of assay [11] is A2780. The experiment in a line: Colchicine Binding Inhibition ( CBI ) by using human ovarian cancer cell lines at 5 uM, (values are mean of 9 over 4 concentrations +/- SD). The format is functional. The procedure, abridged:
as §5

For assay [12], the system named is MCF7. Description: Compound was tested for 50% Growth Inhibitory concentration against MCF-7 cell lines. In kind it is functional. As to conditions: Homo sapiens. The procedure, abridged:
as §4

The subject of assay [13] is 2008. Description: Compound was tested for 50% growth inhibitory concentration by using human ovarian carcinoma cell lines (2008). In kind it is functional. The procedure, abridged:
as §1

In assay [14] the test system is MDA-MB-231. Description: Compound was tested for 50% Growth Inhibitory concentration by using MDA-MB-231 cell lines. The format is functional. The settings on record: Homo sapiens. The procedure, abridged: as §1
The subject of assay [15] is A2780. Description: Compound was tested for colchicine Binding Inhibition by using human ovarian carcinoma cell line (at 5 uM ). In kind it is functional. A digest of the protocol:
as §2

In assay [16] the test system is A2780. The experiment in a line: Compound was tested for Tubulin polymerization inhibition by using human ovarian carcinoma cell lines. In kind it is functional. A digest of the protocol:
as §3

Assay [17] deals with PC-3. The experiment in a line: Compound was tested for 50% growth inhibitory concentration by using human prostate carcinoma cell lines (PC -3). The format is functional. The procedure, abridged: as §1

`C=CC[C@H](O)CC/C(C)=C/C=C/CC/C=C\C1CSC([C@@H]2C[C@@H]2C)=N1` (some centres not stated) had an IC50 at Tubulin (Bos taurus) of 870 nM. The GI50 with MCF7 [1] amounted to 450 nM. In the assay on A2780 [2], the inhibition at 5 µM stood at 82%.

At Tubulin (Bos taurus), `C=CCC1(CC/C(C)=C/C=C/CC/C=C\[C@@H]2CSC([C@@H]3C[C@@H]3C)=N2)OCCO1` came in with a half-maximal inhibitory concentration (IC50) of 780 nM. Besides, the 50% growth inhibitory concentration (GI50) with MCF7 [1] is 30 nM. The compound further registered an inhibition at 5 µM in the assay on A2780 [2] of 92%.

The compound `C=CC[C@@H](CC/C(C)=C/C=C/CC/C=C\[C@H](CSC(=O)[C@@H]1C[C@@H]1C)NC(C)=O)OC` gave an IC50 against Tubulin (Bos taurus) of 1500 nM. Besides, the concentration for 50% growth inhibition (GI50) with MCF7 [1] was 4200 nM. In the assay on A2780 [2], this compound gave an inhibition at 5 µM of 9%.

For the compound `C=CC[C@@H](CC/C(C)=C/C=C/CC/C=C\[C@@H]1CSC([C@@H]2C[C@@H]2C)=N1)OCC(F)(F)C(F)(F)C(F)(F)F`, the 50% inhibitory concentration (IC50) against Tubulin (Bos taurus) turned out to be 5400 nM. For the same compound, the concentration for 50% growth inhibition (GI50) in the assay with MCF7 [1] was greater than 10000 nM. Also, testing at 5 µM in the assay with A2780 [2] gave an inhibition of 12%.

For `C=CC[C@H](CC/C(C)=C/C=C/CC/C=C\[C@@H]1CSC([C@@H]2C[C@@H]2C)=N1)OC`, inhibition against Tubulin (Bos taurus) was half-maximal at 670 nM (IC50). The GI50 in the assay with MCF7 [1] is 180 nM. This compound displayed an inhibition at 5 µM in the assay with A2780 [2] of 56%.

In the assay with A2780 [3], `C=CC[C@@H](CC/C(C)=C/C=C/CC/C=C\c1coc(C(C)(C)C)n1)OC` showed a TPI of 51%. In the assay with A2780 [2], the inhibition at 5 µM is less than 10%. The concentration for 50% growth inhibition (GI50) with PC-3 [4] and in the assay on 2008 [5] was greater than 50000 nM throughout.

`C/C=C\[C@@H]1CSC([C@@H]2C[C@@H]2C)=N1`: the NA result in the assay with A2780 [6] and with A2780 [7] was “inactive” in each case.

In the case of `C=CC[C@@H](CC/C(C)=C/C=C/CC/C=C\[C@@H]1CSC([C@@H]2C[C@@H]2C)=N1)OC` [CURACIN A], the 50% growth inhibitory concentration (GI50) in the assay on MDA-MB-231 [8] came out at 96 nM; in the assay on PC-3 [4] it was 50 nM; in the assay with MCF7 [12], 40 nM; with 2008 [5], 35 nM. For the same compound, the TPI with A2780 [9] is on record as 98%. Moreover, the inhibition at 5 µM in the assay on A2780 [10] stood at 94%; with A2780 [11] it was 78%. The 50% inhibitory concentration (IC50) against Tubulin (Bos taurus) turned out to be 720 nM.

The compound `C=CC[C@@H](CC/C(C)=C/C=C/CC/C=C\[C@@H]1CSC([C@H]2C[C@@H]2C)=N1)OC` came in with an IC50 against Tubulin (Bos taurus) of 770 nM. The GI50 with MCF7 [1] stood at 990 nM. This compound had an inhibition at 5 µM with A2780 [2] of 88%.

For `COc1cc(CCCCCCCC(C)CCC(O)c2cccs2)cc(OC)c1OC` (configuration not stated), in the assay on A2780 [3], the TPI is 15%. The same compound registered an inhibition at 5 µM in the assay with A2780 [2] of less than 10%. For the same compound, the GI50 was 21000 nM in the assay on PC-3 [4] and 26000 nM in the assay on 2008 [5].

Compound `COc1cc(/C=C/CC/C=C/C=C(\C)CCC(O)c2cccs2)cc(OC)c1OC` (configuration not stated) came in with a TPI in the assay on A2780 [3] of 25%. The inhibition at 5 µM in the assay on A2780 [2] was less than 10%. Besides, the GI50 amounted to 35000 nM with PC-3 [4] and 21000 nM with 2008 [5].

Turning to `C=CC[C@@H](CC[C@@]1(C)C[C@@H]1[C@H]1C[C@@H]1CC/C=C\[C@@H]1CSC([C@@H]2C[C@@H]2C)=N1)OC`, the 50% growth inhibitory concentration (GI50) in the assay with 2008 [13], with MDA-MB-231 [14] and with PC-3 [17] was greater than 50000 nM throughout. In addition, the inhibition at 5 µM with A2780 [15] was less than 10%. Moreover, the TPI in the assay on A2780 [16] is on record as 0%.

The compound `C=CC[C@@H](CC/C(C)=C/C=C/CC/C=C\[C@@H]1CSC([C@H]2C[C@H]2C)=N1)OC` gave an IC50 against Tubulin (Bos taurus) of 2100 nM. The same compound displayed a GI50 in the assay with MCF7 [1] of 360 nM. The inhibition at 5 µM in the assay on A2780 [2] stood at 48%.

The compound `C=CC[C@@H](CC/C(C)=C/C=C/CC/C=C\[C@@H]1CSC([C@@H]2C[C@@H]2C)=N1)OC(=O)c1ccccc1` displayed a half-maximal inhibitory concentration (IC50) against Tubulin (Bos taurus) greater than 80000 nM. In the assay on MCF7 [1], the 50% growth inhibitory concentration (GI50) was greater than 10000 nM. This compound registered an inhibition at 5 µM in the assay with A2780 [2] of 5%.

On Tubulin (Bos taurus), `C=CC[C@@H](CC/C(C)=C/C=C\CC/C=C\[C@@H]1CSC([C@@H]2C[C@@H]2C)=N1)OC` [CURACIN B] came in with a concentration for half-maximal inhibition (IC50) of 820 nM. The same compound had a 50% growth inhibitory concentration (GI50) with MCF7 [1] of 320 nM. For the same compound, 5 µM produced 56% inhibition with A2780 [2].

`CCC[C@@H](CC/C(C)=C/C=C/CCCCC1CSC([C@@H]2C[C@@H]2C)=N1)OC` (some centres not stated) had an IC50 at Tubulin (Bos taurus) of 4600 nM. In the assay on MCF7 [1], halving of growth (GI50) required 3300 nM. In the assay with A2780 [2], this compound had an inhibition at 5 µM of 1%.

Usually IC50 stands for the concentration that inhibits the measured activity by half. The low end stands for higher potency, the high end for lower potency. By GI50 is commonly meant the concentration giving 50% growth inhibition. A low value points to more potent growth inhibition. For orientation: inhibition means the relative decrease from the control value, in per cent.
